Measured values published in ChEMBL document CHEMBL3286292, “Synthesis and antimicrobial activity of amine linked bis- and tris-heterocycles” (2014).
Activity calls are given as the source filed them. The calls are words filed in the database; no cut-off is given here.

Assays:
Format in all cases: functional
[1] = system: Pseudomonas aeruginosa; experiment: Antibacterial activity against Pseudomonas aeruginosa assessed as growth inhibition at 25 ug/well after 24 hrs by agar well diffusion method; conditions: for zone of inhibition at 25 µg/disc: read-out: DIZ
Summary of the method: (§1)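 Agar well diffusion on […] swabbed with a 24 h broth culture. Samples were dissolved in DMSO and loaded at three per-well amounts into 6 mm wells. Incubation was 37 °C for 24 h, then inhibition zone diameter was read in mm. DMSO served as the negative control. Runs were in duplicate and averaged.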

[2] = system: Bacillus subtilis; experiment: Antibacterial activity against Bacillus subtilis assessed as growth inhibition at 25 ug/well after 24 hrs by agar well diffusion method; conditions: for zone of inhibition at 25 µg/disc: read-out: DIZ; summary of the method: as §1
[3] = system: Klebsiella pneumoniae; experiment: Antibacterial activity against Klebsiella pneumoniae assessed as growth inhibition at 100 ug/well after 24 hrs by agar well diffusion method; conditions: for zone of inhibition at 100 µg/disc: read-out: DIZ; summary of the method: as §1
[4] = system: Klebsiella pneumoniae; experiment: Antibacterial activity against Klebsiella pneumoniae assessed as growth inhibition at 50 ug/well after 24 hrs by agar well diffusion method; conditions: for zone of inhibition at 50 µg/disc: read-out: DIZ; summary of the method: as §1
[5] = system: Pseudomonas aeruginosa; experiment: Antibacterial activity against Pseudomonas aeruginosa assessed as growth inhibition at 100 ug/well after 24 hrs by agar well diffusion method; conditions: for zone of inhibition at 100 µg/disc: read-out: DIZ; summary of the method: as §1
[6] = system: Klebsiella pneumoniae; experiment: Antibacterial activity against Klebsiella pneumoniae assessed as growth inhibition at 25 ug/well after 24 hrs by agar well diffusion method; conditions: for zone of inhibition at 25 µg/disc: read-out: DIZ; summary of the method: as §1
[7] = system: Aspergillus niger; experiment: Antifungal activity against Aspergillus niger assessed as inhibition of spore germination at 25 ug/well after 48 hrs by agar well diffusion method; conditions: for zone of inhibition at 25 µg/disc: read-out: DIZ
Summary of the method: (§2)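 Well diffusion using 6 mm bored wells loaded with DMSO solutions at three per-well amounts, with a DMSO negative control. Plates were held at 28 °C for 48 h, then zone of inhibition diameter was measured in mm. Runs were in duplicate and averaged.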

[8] = system: Staphylococcus aureus; experiment: Antibacterial activity against Staphylococcus aureus assessed as growth inhibition at 25 ug/well after 24 hrs by agar well diffusion method; conditions: for zone of inhibition at 25 µg/disc: read-out: DIZ; summary of the method: as §1
[9] = system: Staphylococcus aureus; experiment: Antibacterial activity against Staphylococcus aureus assessed as growth inhibition at 100 ug/well after 24 hrs by agar well diffusion method; conditions: for zone of inhibition at 100 µg/disc: read-out: DIZ; summary of the method: as §1
[10] = system: Aspergillus niger; experiment: Antifungal activity against Aspergillus niger assessed as inhibition of spore germination at 50 ug/well after 48 hrs by agar well diffusion method; conditions: for zone of inhibition at 50 µg/disc: read-out: DIZ; summary of the method: as §2
[11] = system: Pseudomonas aeruginosa; experiment: Antibacterial activity against Pseudomonas aeruginosa assessed as growth inhibition at 50 ug/well after 24 hrs by agar well diffusion method; conditions: for zone of inhibition at 50 µg/disc: read-out: DIZ; summary of the method: as §1
[12] = system: Bacillus subtilis; experiment: Antibacterial activity against Bacillus subtilis assessed as growth inhibition at 100 ug/well after 24 hrs by agar well diffusion method; conditions: for zone of inhibition at 100 µg/disc: read-out: DIZ; summary of the method: as §1
[13] = system: Staphylococcus aureus; experiment: Antibacterial activity against Staphylococcus aureus assessed as growth inhibition at 50 ug/well after 24 hrs by agar well diffusion method; conditions: for zone of inhibition at 50 µg/disc: read-out: DIZ; summary of the method: as §1
[14] = system: Bacillus subtilis; experiment: Antibacterial activity against Bacillus subtilis assessed as growth inhibition at 50 ug/well after 24 hrs by agar well diffusion method; conditions: for zone of inhibition at 50 µg/disc: read-out: DIZ; summary of the method: as §1

Structure (SMILES) | growth inhibition (GI) [1] | growth inhibition (GI) [2] | growth inhibition (GI) [5] | growth inhibition (GI) [6] | growth inhibition (GI) [7] | growth inhibition (GI) [8] | growth inhibition (GI) [9] | growth inhibition (GI) [11] | zone of inhibition at 25 µg/disc [2] [mm] | zone of inhibition at 100 µg/disc [3] [mm] | zone of inhibition at 50 µg/disc [4] [mm] | zone of inhibition at 100 µg/disc [5] [mm] | zone of inhibition at 25 µg/disc [6] [mm] | zone of inhibition at 25 µg/disc [7] [mm] | zone of inhibition at 25 µg/disc [8] [mm] | zone of inhibition at 100 µg/disc [9] [mm] | zone of inhibition at 50 µg/disc [10] [mm] | zone of inhibition at 100 µg/disc [12] [mm] | zone of inhibition at 50 µg/disc [13] [mm] | zone of inhibition at 50 µg/disc [14] [mm] | other results
NC(=S)N1N=C(Nc2nc(-c3ccccc3)co2)C[C@@H]1c1ccccc1 | inactive | inactive | inactive | inactive | inactive | inactive | inactive | inactive |  |  |  |  |  |  |  |  |  |  |  |  | growth inhibition (GI) [3]: inactive; growth inhibition (GI) [4]: inactive; zone of inhibition [10]: inactive; growth inhibition (GI) [12]: inactive; growth inhibition (GI) [13]: inactive; growth inhibition (GI) [14]: inactive
c1ccc(-c2coc(Nc3cc(-c4ccccc4)n(-c4nc(-c5ccccc5)cs4)n3)n2)cc1 | inactive |  |  |  |  |  |  | inactive | 8 | 13 | 10 | 6 | 8 | 9 | 8 | 13 | 10 | 12 | 10 | 10 | 
Clc1ccc(-c2coc(Nc3cc(-c4ccc(Cl)cc4)n(-c4nc(-c5ccc(Cl)cc5)cs4)n3)n2)cc1 |  |  |  |  |  |  |  |  | 16 | 22 | 19 | 13 | 17 | 11 | 17 | 21 | 12 | 21 | 18 | 18 | zone of inhibition at 25 µg/disc [1]: 9 mm; zone of inhibition at 50 µg/disc [11]: 10 mm
Cc1ccc(-c2csc(Nc3cc(-c4ccc(C)cc4)n(C(N)=S)n3)n2)cc1 | inactive |  |  |  |  |  |  |  | 10 | 16 | 13 | 8 | 11 | 12 | 11 | 15 | 13 | 14 | 13 | 12 | zone of inhibition at 50 µg/disc [11]: 6 mm
NC(=S)N1N=C(Nc2nc(-c3ccccc3)cs2)C[C@@H]1c1ccccc1 | inactive | inactive | inactive | inactive | inactive | inactive | inactive | inactive |  |  |  |  |  |  |  |  |  |  |  |  | growth inhibition (GI) [3]: inactive; growth inhibition (GI) [4]: inactive; zone of inhibition [10]: inactive; growth inhibition (GI) [12]: inactive; growth inhibition (GI) [13]: inactive; growth inhibition (GI) [14]: inactive
NC(=S)N1N=C(Nc2nc(-c3ccc(Cl)cc3)co2)C[C@@H]1c1ccc(Cl)cc1 | inactive | inactive | inactive | inactive | inactive | inactive | inactive | inactive |  |  |  |  |  |  |  |  |  |  |  |  | growth inhibition (GI) [3]: inactive; growth inhibition (GI) [4]: inactive; zone of inhibition [10]: inactive; growth inhibition (GI) [12]: inactive; growth inhibition (GI) [13]: inactive; growth inhibition (GI) [14]: inactive
NC(=S)N1N=C(Nc2nc(-c3ccc(Cl)cc3)cs2)C[C@@H]1c1ccc(Cl)cc1 | inactive | inactive | inactive | inactive | inactive | inactive | inactive | inactive |  |  |  |  |  |  |  |  |  |  |  |  | growth inhibition (GI) [3]: inactive; growth inhibition (GI) [4]: inactive; zone of inhibition [10]: inactive; growth inhibition (GI) [12]: inactive; growth inhibition (GI) [13]: inactive; growth inhibition (GI) [14]: inactive
NC(=S)N1N=C(Nc2nc(-c3ccc(Cl)cc3)c[nH]2)C[C@@H]1c1ccc(Cl)cc1 | inactive | inactive | inactive | inactive | inactive | inactive | inactive | inactive |  | 7 | 6 |  |  |  |  |  |  | 6 |  |  | zone of inhibition [10]: inactive; growth inhibition (GI) [13]: inactive; growth inhibition (GI) [14]: inactive
NC(=S)n1nc(Nc2nc(-c3ccc(Cl)cc3)c[nH]2)cc1-c1ccc(Cl)cc1 |  |  |  |  |  |  |  |  | 19 | 26 | 22 | 15 | 20 | 22 | 21 | 25 | 24 | 23 | 23 | 21 | zone of inhibition at 25 µg/disc [1]: 11 mm; zone of inhibition at 50 µg/disc [11]: 13 mm
NC(=S)n1nc(Nc2nc(-c3ccccc3)c[nH]2)cc1-c1ccccc1 |  |  |  |  |  |  |  |  | 18 | 24 | 20 | 14 | 19 | 19 | 18 | 23 | 20 | 22 | 20 | 20 | zone of inhibition at 25 µg/disc [1]: 10 mm; zone of inhibition at 50 µg/disc [11]: 12 mm
Cc1ccc(-c2csc(Nc3cc(-c4ccc(C)cc4)n(-c4nc(-c5ccc(C)cc5)cs4)n3)n2)cc1 |  |  |  |  |  |  |  |  | 14 | 18 | 15 | 11 | 14 | 15 | 14 | 18 | 16 | 18 | 15 | 15 | zone of inhibition at 25 µg/disc [1]: 7 mm; zone of inhibition at 50 µg/disc [11]: 8 mm
Cc1ccc(-c2coc(Nc3cc(-c4ccc(C)cc4)n(-c4nc(-c5ccc(C)cc5)cs4)n3)n2)cc1 | inactive |  | inactive |  |  | inactive |  | inactive | 6 | 10 | 8 |  | 6 | 6 |  | 8 | 8 | 9 | 6 | 8 | 
Cc1ccc(-c2c[nH]c(Nc3cc(-c4ccc(C)cc4)n(-c4nc(-c5ccc(C)cc5)cs4)n3)n2)cc1 |  |  |  |  |  |  |  |  | 12 | 17 | 14 | 10 | 13 | 16 | 12 | 17 | 17 | 16 | 14 | 13 | zone of inhibition at 25 µg/disc [1]: 6 mm; zone of inhibition at 50 µg/disc [11]: 7 mm
NC(=S)N1N=C(Nc2nc(-c3ccccc3)c[nH]2)C[C@@H]1c1ccccc1 | inactive | inactive | inactive | inactive | inactive | inactive | inactive | inactive |  | 6 |  |  |  |  |  |  |  |  |  |  | growth inhibition (GI) [4]: inactive; zone of inhibition [10]: inactive; growth inhibition (GI) [12]: inactive; growth inhibition (GI) [13]: inactive; growth inhibition (GI) [14]: inactive
